Screening data deposited in PubChem by Broad Institute.
Rows were chosen to be rich in hits. Some 2.9% of all compounds tested hit in one or more screens of this group.
S100A4 inh HTS: inhibitors of S100A4-myosin IIA peptide binding, primary screen, biochemical, fluorescence polarization, TAMRA-MyoIIA peptide | Protein S100-A4 (Homo sapiens), P26447 | inhibition, % at 10.7 µM | 360,000 compounds, 0.14% hits | AID 652163, 2013;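 active = mean inhibition of at least 70% across replicates, with every replicate also reaching that level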
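Compound dosing: one dose per compound; test system: human S100A4 monomer with TAMRA-labelled myosin IIA peptide; probe or stimulus: TAMRA-labelled myosin IIA heavy-chain peptide probe, 5 nM; medium: HEPES buffer with Ca2+, pH 7.2; schedule: 5 min incubation before reading; benchmarks: neutral control DMSO, positive control TFP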
DENV2 CPE rescue: inhibitors of DENV2 cytopathic effect, primary screen, cell-based, plate reader, single concentration; CPE inhibition, % at 9.99 µM; 350,000 compounds, 1.7% hits; DENV2-infected cells, cytopathic effect rescue; in the data active = CPE inhibition above about 20%, passing the limit was not always enough; tested in BHK-21 cells;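 also: 0% = median of neutral control wells and 100% = median of positive control wells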
CAL PDZ FP-1: CAL PDZ peptide-binding inhibitors, primary screen, biochemical, fluorescence polarization, Cer-tagged CAL PDZ, HTS; Golgi-associated PDZ and coiled-coil motif-containing protein (Homo sapiens), Q9HD26; purified CAL PDZ, TMR-peptide fluorescence polarization, 1 h; inhibition, % at 20 µM; 330,000 compounds, 0.02% hits; AID 504414, 2011;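 active = highest replicate inhibition of at least 40%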;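 also: plate controls were DMSO neutral control wells for no effect and unlabeled competitor peptide control wells for full effect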
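Material: tagged CAL PDZ domain; buffer or medium: 25 mM sodium phosphate pH 7.4, 150 mM NaCl, TCEP, IgG, Thesit; compound dosing: single point, 20 µM; schedule: 1 h incubation at room temperature before polarization reading; measured by: FP readout, S and P plane fluorescence; read-out basis: percent inhibition from loss of millipolarization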
SIRT5 inh: SIRT5 desuccinylase inhibitors, primary screen, biochemical, fluorescence imaging, single point, set 5 | NAD-dependent protein deacylase sirtuin-5, mitochondrial (Homo sapiens), Q9NXA8 | Purified SirT5, succinyl-peptide AMC, trypsin-coupled fluorescence | inhibition, % at 15 µM | 330,000 compounds, 1.1% hits | AID 652115, 2013; in the data active = inhibition above about 15%
CAL PDZ FP-2: untagged CAL PDZ binding inhibitors, primary screen, biochemical, fluorescence polarization, HTS; AID 602252, 2012; purified CAL PDZ, TMR-peptide fluorescence polarization, 1 h; inhibition, % at 24.9 µM; 300,000 compounds, 0.92% hits;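 active = mean inhibition of at least 30% with at least half of replicates also reaching 30%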;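 also: 0% = DMSO neutral control and 100% = excess unlabeled competitor peptide PRC23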
ERAP1 HTS inh: human ERAP1 aminopeptidase inhibitors, primary screen, biochemical, single point, plate reader; Endoplasmic reticulum aminopeptidase 1 (Homo sapiens), Q9NZ08; recombinant ERAP1, Leu-AMC fluorescence, 60 min; inhibition, % at 10.7 µM; 340,000 compounds, 0.15% hits;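 active = mean replicate inhibition of at least 30%, or all replicates individually reaching that 30% level; inactive = mean below 30% and not every replicate reaching it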;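 also: 0% = neutral control wells and 100% = L-leucinethiol positive control wells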
Starred values were filed as active, the others as inactive; · = not tested or not shown.

SMILES | S100A4 inh HTS | DENV2 CPE rescue | CAL PDZ FP-1 | SIRT5 inh | CAL PDZ FP-2 | ERAP1 HTS inh
COCC(=O)Nc1ccc2c(c1)C(=O)N(C)C[C@@H](OC)[C@H](C)CN(C)[C@H](C)CO2 | 6 | 7 | · | -2 | · | -4
COc1cccc(-c2ccc([C@@H]3[C@@H](CO)N4C(=O)CN(C(=O)C5CCOCC5)C[C@@H]34)cc2)c1 | 40 | 14 | · | 7 | · | 2
CCCn1cnc2c(SCCc3ccccc3)nc(N)nc21 | -16 | 2 | · | 0 | 54* | -2
COc1ccc(S(=O)(=O)Nc2ccc3c(c2)C(=O)N([C@@H](C)CO)C[C@@H](C)[C@H](CN(C)Cc2ccccc2)OCCCC[C@H](C)O3)cc1 | · | 9 | · | · | · | ·
COc1cccc(C(=O)NCCOc2cc(C)cc(C)c2)c1 | · | · | -2 | · | 38* | ·
COc1cc(OC)c(C(=O)Nc2cccc3ccccc23)cc1OC | -3 | -7 | -2 | 3 | 33* | 2
CCCC/C=C/[C@H](c1ccccc1)[C@H](CO)Cc1cccnc1 | -3 | 42* | 0 | · | -4 | -1
CCCNC(=O)Nc1ccc2c(c1)C(=O)N(C)C[C@H](OC)[C@@H](C)CN(C(=O)C1CC1)[C@H](C)CO2 | 6 | 0 | · | 2 | · | -1
C[C@@H]1CN([C@@H](C)CO)C(=O)Cc2cc(NC(=O)Nc3ccc(C(F)(F)F)cc3)ccc2O[C@@H]1CN(C)Cc1ccc2c(c1)OCO2 | 2 | 1 | · | 3 | · | 0
C[C@H]1O[C@H](O[C@H]2[C@H](O[C@@H]3CC[C@@]4(C)C(CC[C@]5(C)C4CC=C4[C@@H]6CC(C)(C)CC[C@]6(C(=O)O[C@@H]6O[C@H](CO)[C@@H](O)[C@H](O)[C@H]6O)CC[C@]45C)C3(C)C)O[C@H](C(=O)O)[C@@H](O)[C@@H]2O)[C@@H](O)[C@@H](O)[C@@H]1O (some centres undefined) | -1 | 109* | 0 | · | -7 | -130
C[C@@H]1CN([C@@H](C)CO)C(=O)Cc2cc(NS(=O)(=O)c3cn(C)cn3)ccc2O[C@H]1CN(C)Cc1ccc(-c2ccccc2)cc1 | -11 | 26* | · | -5 | · | 0
COC(=O)CSc1ncnc2c1cnn2Cc1ccccc1 | · | · | -1 | · | -1 | ·
O=C(C[C@H]1C[C@@H]2c3cc(NC(=O)C4CCOCC4)ccc3O[C@@H]2[C@H](CO)O1)NCc1cc(F)ccc1F | -3 | -4 | · | 4 | · | 1
O=C1N2CCCCC1(Sc1ccccc1)CCC2 (centres undefined) | -4 | 11 | · | 2 | · | ·
COC(=O)Nc1ccc(S(=O)(=O)N2CCCCC2C(=O)O)cc1 (centres undefined) | -3 | 6 | -1 | 0 | 73* | -4
C[C@H]1CN([C@@H](C)CO)C(=O)Cc2cc(NC(=O)Nc3ccc4c(c3)OCO4)ccc2O[C@H]1CN(C)Cc1ccccc1 | -20 | 46* | · | 1 | · | 1
O=C(Nc1cccc(Cl)c1)N1C[C@H]2[C@@H](c3ccccc31)[C@H](CO)N2Cc1ccncc1 | 8 | -5 | · | 0 | · | 0
CC(=O)NC(c1cccc(F)c1)c1nc(-c2ccc(N(C)C)cc2)cs1 (centres undefined) | 7 | 26* | · | 2 | · | 3
N#Cc1cccc(S(=O)(=O)NCC(=O)NCCCc2ccccc2)c1 | -3 | 1 | 0 | 0 | · | -3
CN1[C@@H]2c3ccc(/C=C/c4ccccc4)c(=O)n3C[C@@H]2[C@@H](CO)[C@@H]1C(=O)NC1CCC1 | · | 19 | · | · | · | ·
Cn1c(SCC(=O)c2cc3ccccc3o2)nnc1-c1ccccc1 | -1 | 67* | -2 | -1 | · | 5
CN(C)C(=O)c1cccc(-c2ccccc2[C@H]2[C@H](C#N)N(C(=O)C3CC3)[C@H]2CO)c1 | -8 | 6 | · | 3 | · | -1
O=C(NCC[C@H]1CC[C@H](NS(=O)(=O)c2ccc(Oc3ccccc3)cc2)[C@@H](CO)O1)C1CC1 | 1 | 85* | · | 2 | · | -1
Cc1cccc(-c2ccc([C@@H]3[C@@H](CO)N4CCCCN(C(=O)c5ccncc5)C[C@H]34)cc2)c1 | -18 | 15 | · | 10 | · | 1
C[C@@H]1CCCCO[C@H](CN(C)C(=O)Nc2ccc(C(F)(F)F)cc2)[C@H](C)CN([C@@H](C)CO)C(=O)c2cc(NC(=O)Nc3ccc(C(F)(F)F)cc3)ccc2O1 | · | 30* | · | · | · | ·
O=C(CNC(=O)N1CC(=O)Nc2ccccc21)NCc1ccc(F)cc1 | 1 | 113* | · | -1 | · | -5
